Key:
Type in all cases: functional
SF-295 = test: Growth inhibition of human SF295 cells at 10 uM after 48 hrs by SRB assay relative to control; conditions: SF-295, 48 h, read-out: GI
Summary of the method: (§1)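 Screened at the National Cancer Institute by the standard NCI protocol using the sulforhodamine B assay, which measures cellular protein. Single dose of 10 µM. Result is percent growth inhibition; values above 100% mean cell number fell below the initial population. Values are the average of duplicates.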

BT-549 = test: Growth inhibition of human BT549 cells at 10 uM after 48 hrs by SRB assay relative to control; conditions: BT-549, 48 h, read-out: GI; summary of the method: as §1
NCI-H23 = test: Growth inhibition of human NCI-H23 cells at 10 uM after 48 hrs by SRB assay relative to control; conditions: NCI-H23, 48 h, read-out: GI; summary of the method: as §1
SR = test: Growth inhibition of human SR cells at 10 uM after 48 hrs by SRB assay relative to control; conditions: read-out: GI
Summary of the method: (§2)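 NCI screen against its human cancer cell line panel by the standard NCI protocol, SRB protein stain. Single dose of 10 μM. Percent growth inhibition versus control; values above 100% mean the cell population fell below the starting number. Each value is the mean of duplicates.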

HOP-92 = test: Growth inhibition of human HOP92 cells at 10 uM after 48 hrs by SRB assay relative to control; conditions: HOP-92, 48 h, read-out: GI; summary of the method: as §1
NCI/ADR-RES = test: Growth inhibition of human NCI/ADR-RES cells at 10 uM after 48 hrs by SRB assay relative to control; conditions: read-out: GI; summary of the method: as §1
CCRF-CEM = test: Growth inhibition of human CCRF-CEM cells at 10 uM after 48 hrs by SRB assay relative to control; conditions: read-out: GI; summary of the method: as §1
DU-145 = test: Growth inhibition of human DU145 cells at 10 uM after 48 hrs by SRB assay relative to control; conditions: DU-145, 48 h, read-out: GI; summary of the method: as §1
LOX IMVI = test: Growth inhibition of human LOXIMVI cells at 10 uM after 48 hrs by SRB assay relative to control; conditions: read-out: GI; summary of the method: as §1
CAKI-1 = test: Growth inhibition of human Caki1 cells at 10 uM after 48 hrs by SRB assay relative to control; conditions: CAKI-1, 48 h, read-out: GI; summary of the method: as §1
Hs-578T = test: Growth inhibition of human Hs 578T cells at 10 uM after 48 hrs by SRB assay relative to control; conditions: read-out: GI; summary of the method: as §1
PC-3 = test: Growth inhibition of human PC3 cells at 10 uM after 48 hrs by SRB assay relative to control; conditions: PC-3, 48 h, read-out: GI; summary of the method: as §1
HL-60(TB) = test: Growth inhibition of human HL-60(TB) cells at 10 uM after 48 hrs by SRB assay relative to control; conditions: HL-60, 48 h, read-out: GI
Summary of the method: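 Run at NCI under its standard single-dose protocol against a leukemia cell panel. Cells were exposed to 10 µM; growth was read by sulforhodamine B staining of cellular protein and expressed as % growth inhibition versus untreated control. Values above 100% mean the cell population fell below the starting count (cytocidal). Each value is the average of duplicates.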

MCF7 = test: Growth inhibition of human MCF7 cells at 10 uM after 48 hrs by SRB assay relative to control; conditions: MCF7, 48 h, read-out: GI; summary of the method: as §1
SW-620 = test: Growth inhibition of human SW620 cells at 10 uM after 48 hrs by SRB assay relative to control; conditions: SW-620, 48 h, read-out: GI; summary of the method: as §2
SK-MEL-5 = test: Growth inhibition of human SK-MEL-5 cells at 10 uM after 48 hrs by SRB assay relative to control; conditions: SK-MEL-5, 48 h, read-out: GI; summary of the method: as §1
U-251 = test: Growth inhibition of human U251 cells at 10 uM after 48 hrs by SRB assay relative to control; conditions: U-251, 48 h, read-out: GI; summary of the method: as §2
SK-MEL-28 = test: Growth inhibition of human SK-MEL-28 cells at 10 uM after 48 hrs by SRB assay relative to control; conditions: SK-MEL-28, 48 h, read-out: GI; summary of the method: as §1
MOLT-4 = test: Growth inhibition of human MOLT4 cells at 10 uM after 48 hrs by SRB assay relative to control; conditions: MOLT-4, 48 h, read-out: GI; summary of the method: as §1
IGROV-1 = test: Growth inhibition of human IGROV1 cells at 10 uM after 48 hrs by SRB assay relative to control; conditions: IGROV-1, 48 h, read-out: GI; summary of the method: as §1
HCC 2998 = test: Growth inhibition of human HCC2998 cells at 10 uM after 48 hrs by SRB assay relative to control; conditions: HCC 2998, 48 h, read-out: GI; summary of the method: as §1
OVCAR-4 = test: Growth inhibition of human OVCAR4 cells at 10 uM after 48 hrs by SRB assay relative to control; conditions: OVCAR-4, 48 h, read-out: GI; summary of the method: as §1
OVCAR-3 = test: Growth inhibition of human OVCAR3 cells at 10 uM after 48 hrs by SRB assay relative to control; conditions: OVCAR-3, 48 h, read-out: GI; summary of the method: as §1
UACC-257 = test: Growth inhibition of human UACC257 cells at 10 uM after 48 hrs by SRB assay relative to control; conditions: UACC-257, 48 h, read-out: GI; summary of the method: as §2
MDA-MB-468 = test: Growth inhibition of human MDA-MB-468 cells at 10 uM after 48 hrs by SRB assay relative to control; conditions: MDA-MB-468, 48 h, read-out: GI; summary of the method: as §1
SF-539 = test: Growth inhibition of human SF539 cells at 10 uM after 48 hrs by SRB assay relative to control; conditions: SF-539, 48 h, read-out: GI; summary of the method: as §1
RXF 393 = test: Growth inhibition of human RXF393 cells at 10 uM after 48 hrs by SRB assay relative to control; conditions: RXF 393, 48 h, read-out: GI; summary of the method: as §1
SNB-75 = test: Growth inhibition of human SNB75 cells at 10 uM after 48 hrs by SRB assay relative to control; conditions: SNB-75, 48 h, read-out: GI; summary of the method: as §2
RPMI-8226 = test: Growth inhibition of human RPMI8226 cells at 10 uM after 48 hrs by SRB assay relative to control; conditions: RPMI-8226, 48 h, read-out: GI; summary of the method: as §1
OVCAR-5 = test: Growth inhibition of human OVCAR5 cells at 10 uM after 48 hrs by SRB assay relative to control; conditions: OVCAR-5, 48 h, read-out: GI; summary of the method: as §1
SK-MEL-2 = test: Growth inhibition of human SK-MEL-2 cells at 10 uM after 48 hrs by SRB assay relative to control; conditions: SK-MEL-2, 48 h, read-out: GI; summary of the method: as §1
NCI-H522 = test: Growth inhibition of human NCI-H522 cells at 10 uM after 48 hrs by SRB assay relative to control; conditions: NCI-H522, 48 h, read-out: GI; summary of the method: as §1
K562 = test: Growth inhibition of human K562 cells at 10 uM after 48 hrs by SRB assay relative to control; conditions: K562, 48 h, read-out: GI; summary of the method: as §1

Structure (SMILES)	inhibition of growth at 10 µM (SF-295) [%]	inhibition of growth at 10 µM (BT-549) [%]	inhibition of growth at 10 µM (NCI-H23) [%]	inhibition of growth at 10 µM (HOP-92) [%]	inhibition of growth at 10 µM (NCI/ADR-RES) [%]	inhibition of growth at 10 µM (CCRF-CEM) [%]	inhibition of growth at 10 µM (DU-145) [%]	inhibition of growth at 10 µM (LOX IMVI) [%]	inhibition of growth at 10 µM (CAKI-1) [%]	inhibition of growth at 10 µM (Hs-578T) [%]	inhibition of growth at 10 µM (PC-3) [%]	inhibition of growth at 10 µM (HL-60(TB)) [%]	inhibition of growth at 10 µM (MCF7) [%]	inhibition of growth at 10 µM (SW-620) [%]	inhibition of growth at 10 µM (SK-MEL-5) [%]	inhibition of growth at 10 µM (U-251) [%]	inhibition of growth at 10 µM (SK-MEL-28) [%]	inhibition of growth at 10 µM (MOLT-4) [%]	inhibition of growth at 10 µM (IGROV-1) [%]	inhibition of growth at 10 µM (HCC 2998) [%]	further results
Cc1ccc(NC(=O)c2ccc(CN3CCN(C)CC3)cc2)cc1Nc1nccc(-c2cccnc2)n1 [IMATINIB]	15.1	-5	17.1	43.7	-0.5	6.6	14.4	11.6	-0.2	9.9	10.6	-6.8	8.1	-10	22.3	10.6	-9.4	18	-18.6	-22	inhibition of growth at 10 µM (SR): 14.6%; inhibition of growth at 10 µM (OVCAR-4): -0.1%; inhibition of growth at 10 µM (OVCAR-3): -10.3%; inhibition of growth at 10 µM (UACC-257): 2.8%; inhibition of growth at 10 µM (MDA-MB-468): 29.1%; inhibition of growth at 10 µM (SF-539): 24.5%; inhibition of growth at 10 µM (RXF 393): 5.7%; inhibition of growth at 10 µM (SNB-75): 0.6%; inhibition of growth at 10 µM (RPMI-8226): 12.6%; inhibition of growth at 10 µM (OVCAR-5): -22.8%
COc1cccc(C(=O)Nc2cccc(-c3cc(=O)c4c(OC)c(OC)c(OC)cc4o3)c2)c1	42.7	42.5	33.9	51.8	34.5	56.1	32.6	42.6	18.1	43.2	48.8	14.8	21.3	22.8	39.4	36.2	27	53.3	42.6	19.5	inhibition of growth at 10 µM (SK-MEL-2): 38.1%; inhibition of growth at 10 µM (NCI-H522): 58.4%; inhibition of growth at 10 µM (OVCAR-4): 37.7%; inhibition of growth at 10 µM (OVCAR-3): 24.6%; inhibition of growth at 10 µM (UACC-257): 3.66%; inhibition of growth at 10 µM (K562): 62%; inhibition of growth at 10 µM (MDA-MB-468): 5.72%; inhibition of growth at 10 µM (SF-539): 33.7%; inhibition of growth at 10 µM (RXF 393): 28.9%; inhibition of growth at 10 µM (SNB-75): 32.6%; inhibition of growth at 10 µM (RPMI-8226): 83.2%; inhibition of growth at 10 µM (OVCAR-5): 10.4%
COc1ccccc1C(=O)Nc1cccc(-c2cc(=O)c3c(OC)c(OC)c(OC)cc3o2)c1	40.8	54.1	37.6	100	41.8	84	55.1	64.6	34.9	76.4	70	42.3	46.6	36.6	75	61	44	71.2	57.1	32.2	inhibition of growth at 10 µM (SK-MEL-2): 68.8%; inhibition of growth at 10 µM (NCI-H522): 55.7%; inhibition of growth at 10 µM (OVCAR-4): 41%; inhibition of growth at 10 µM (OVCAR-3): 48.6%; inhibition of growth at 10 µM (UACC-257): 38.5%; inhibition of growth at 10 µM (K562): 63.6%; inhibition of growth at 10 µM (MDA-MB-468): 60.8%; inhibition of growth at 10 µM (SF-539): 36.2%; inhibition of growth at 10 µM (RXF 393): 41%; inhibition of growth at 10 µM (SNB-75): 16.8%; inhibition of growth at 10 µM (RPMI-8226): 93.2%; inhibition of growth at 10 µM (OVCAR-5): 18.8%

— ChEMBL document CHEMBL4325889, “Natural products hybrids: 3,5,4'-Trimethoxystilbene-5,6,7-trimethoxyflavone chimeric analogs as potential cytotoxic agents against diverse human cancer cells” (Eur J Med Chem, 2019)
